# Results of several laboratories.
# Each line is one published result; the experiments were not run side by side.
Structure (SMILES),host,medium,route,dose,notes,Tmax [h]
C=CC(=O)N(C)CCOc1c(N)ncnc1-c1cc(F)cc(NC(=O)c2ccc(C3CC3)cc2F)c1C,human,blood,oral,15 mg,"single dose, healthy volunteers",0.5
Nc1cc(C(F)(F)F)c(-c2cc(N3CCOCC3)nc(N3CCOCC3)n2)cn1,human,plasma,oral,50 mg/day,patients,1.02
COc1ccc([C@@H]2CN(C(=O)[C@@H](O)CO)C[C@@]2(C)[C@@H](C)O)cc1OC1CN(c2ccc(C)cn2)C1,human,plasma,oral,40 mg,"single dose, healthy volunteers",3.88
CC(C)[C@H](N)C(=O)NCCCS(=O)(=O)O,human,plasma,oral,171 mg,"multiple doses, twice daily, fasted",0.5
CC(C)(O)c1ccccc1-c1ccc2[nH]c(/C=C/c3ccc(C(F)(F)F)cc3)nc2c1,male human,plasma,oral,30 mg,"single dose, fasted",3.03
C#C[C@]1(COP(=O)(O)OP(=O)(O)OP(=O)(O)O)O[C@@H](n2cnc3c(N)nc(F)nc32)C[C@@H]1O,human,plasma,oral,5 mg,single dose,9
CO[C@H]1/C=C\C=C(/C)C(=O)NC2=CC(=O)C(NCCN(C)C)=C(C[C@@H](C)C[C@H](OC)[C@H](O)[C@@H](C)/C=C(\C)[C@@H]1OC(N)=O)C2=O,human,plasma,intravenous,12 mg/m²,"patients, infusion",1
CC(C)n1cc(C#N)c2cc(-n3cc(C(=O)O)cn3)ccc21,human,plasma,oral,200 mg,"single dose, fed, healthy volunteers",5
CC(C)(Sc1ccncc1-c1ccc(C#N)c2ccccc12)C(=O)O,male human,plasma,oral,5 mg,"single dose, fasted, healthy volunteers",0.63
CCc1nc2c(C)cc(N3CCN(CC(=O)N4CC(O)C4)CC3)cn2c1N(C)c1nc(-c2ccc(F)cc2)c(C#N)s1,human,plasma,oral,60 mg,"fed, healthy volunteers",0.5
CCO[C@H]1CCN(Cc2c(OC)cc(C)c3[nH]ccc23)[C@H](c2ccc(C(=O)O)cc2)C1,human,plasma,oral,200 mg,"multiple doses, twice daily, patients",2
NS(=O)(=O)NCCNc1nonc1C(=NO)Nc1ccc(F)c(Br)c1,human,plasma,oral,100 mg,"multiple doses, twice daily, steady state, patients",2
CNCC[C@H](Oc1cccc2ccccc12)c1cccs1,female human,plasma,oral,30 mg,"multiple doses, once daily",4.7
CS(=O)(=O)CCC#N,human,plasma,oral,300 mg,"multiple doses, once daily",1
C[C@@H](Nc1cc(F)cc(F)c1)c1cc(C(=O)N(C)C)cc2c(=O)cc(N3CCOCC3)oc12,human,plasma,oral,180 mg,"single dose, patients",1.98
O=C(Nc1c(Cl)cncc1Cl)c1ccc(OC(F)F)c(OCC2CC2)c1,human,plasma,oral,0.375 mg,single dose,0.5
Cn1cc(-c2ccc(S(=O)(=O)[C@@H]3C[C@@H](C(=O)NC4(C#N)CC4)N(C(=O)C4(C(F)(F)F)CC4)C3)c(C(F)(F)F)c2)cn1,human,plasma,oral,300 mg,"single dose, fasted, healthy volunteers",3.5
CO[C@@H]1[C@H](OC(=O)N2CC(CCN3CCOCC3)C2)CC[C@]2(CO2)[C@H]1[C@@]1(C)O[C@@H]1CC=C(C)C,human,plasma,subcutaneous,2.4 mg,"single dose, healthy volunteers",0.25
